The text below walks through data of ChEMBL document CHEMBL5335845, “Discovery of GLPG2737, a Potent Type 2 Corrector of CFTR for the Treatment of Cystic Fibrosis in Combination with a Potentiator and a Type 1 Co-corrector” (J Med Chem, 2024).

A short description of series [1]: Metabolic stability in human liver microsomes assessed as unbound intrinsic clearance at 1 uM incubated for 30 mins by LC-MS/MS analysis. The format is ADME, Microsome. Particulars: 0.5 h.
Series [2] in a line: Metabolic stability in rat hepatocyte assessed as unbound intrinsic clearance at 1 uM incubated for 180 mins by LC-MS/MS analysis. As to conditions: hepatocytes, 3 h. The format is ADME, cell-based.
Series [3] is described as follows: Metabolic stability in rat liver microsomes assessed as unbound intrinsic clearance at 1 uM incubated for 30 mins by LC-MS/MS analysis. The class given is ADME, Microsome. Particulars: 0.5 h.
Series [4] can be described thus: Metabolic stability in dog hepatocyte assessed as unbound intrinsic clearance at 1 uM incubated for 180 mins by LC-MS/MS analysis. The class given is ADME, cell-based, Canis lupus familiaris. Particulars: hepatocytes, 3 h.
A short description of series [5]: Metabolic stability in human hepatocyte assessed as unbound intrinsic clearance at 1 uM incubated for 180 mins by LC-MS/MS analysis. The format is ADME, cell-based. Particulars: hepatocytes, 3 h.
The nature of series [6]: Plasma clearance in Sprague-Dawley rat at 5 mg/kg, po or 0.1 mg/kg, iv measured upto 24 hrs by LC-MS/MS analysis. The format is ADME, organism-based. Particulars: in vivo. In outline: (§1)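 Male Sprague–Dawley rats (6–8 weeks), iv tail-vein bolus 0.1 mg/kg in PEG200/water 60/40, or oral gavage 5 mg/kg suspension in 0.5% MC after ≥12 h fast; plasma (Li-heparin) sampled to 24 h, n = 3 per route, LC-MS/MS; noncompartmental analysis.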

Series [7] is described as follows: Clearance in Sprague-Dawley rat at 1 mg/kg, iv measured after 24 hrs by LC-MS/MS analysis. The format is ADME, organism-based. As to conditions: in vivo.
In series [8] the target is T1, Cytochrome P450 3A4 (Homo sapiens, UniProt P08684). Kind of series: Induction of CYP3A4 in human hepatocytes assessed as mRNA at 10 uM after 72 hrs by qPCR analysis relative to rifampicin. The class given is ADME, cell-based, Hepatocyte. In a few lines: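 Single-donor cryopreserved human hepatocytes, 0.1 × 10^6 cells/well, exposed to 10 μM compound (0.1% DMSO) in triplicate for 72 h with daily renewal; RNA RT-qPCR for CYP3A4 vs endogenous control, 2^-ΔΔCT relative to vehicle, expressed as % of 10 μM rifampicin.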
T1 sequence (P08684 whole entry): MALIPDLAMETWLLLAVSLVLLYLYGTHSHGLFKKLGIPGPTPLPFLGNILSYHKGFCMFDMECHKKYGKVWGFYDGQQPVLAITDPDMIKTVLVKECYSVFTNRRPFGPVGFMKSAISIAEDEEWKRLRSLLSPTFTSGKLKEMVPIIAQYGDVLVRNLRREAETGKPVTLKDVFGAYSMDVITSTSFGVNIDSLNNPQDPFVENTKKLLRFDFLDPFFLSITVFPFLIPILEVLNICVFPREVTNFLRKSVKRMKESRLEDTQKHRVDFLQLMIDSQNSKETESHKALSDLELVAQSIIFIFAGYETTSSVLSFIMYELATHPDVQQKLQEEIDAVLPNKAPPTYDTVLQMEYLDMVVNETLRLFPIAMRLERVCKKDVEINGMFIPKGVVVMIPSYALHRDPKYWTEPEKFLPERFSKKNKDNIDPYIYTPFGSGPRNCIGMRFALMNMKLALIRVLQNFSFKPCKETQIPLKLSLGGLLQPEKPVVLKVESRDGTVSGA
(In general: In qPCR the cycle at which signal appears reflects the starting amount.)

The nature of series [9]: Unbound clearance in Beagle dog at 5 mg/kg, po measured upto 24 hrs by LC-MS/MS analysis. The format is ADME, organism-based, Canis lupus familiaris. Particulars: in vivo. In a few lines: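 Male Beagle dogs (n = 3), iv 10 min […], then after 3-day washout oral gavage 5 or 1 mg/kg in PEG400/0.5% MC or 0.5% MC after ≥12 h fast; jugular or cephalic blood (Li-heparin) to 24 h, plasma by LC-MS/MS.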

Series [10] can be described thus: Plasma protein binding in human at 5 uM measured after 4 hrs under shaking by LC-MS/MS analysis. The format is ADME, cell-free. As to conditions: read-out: PPB (converted). In a few lines:
(§2)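 Equilibrium dialysis of compound 5 μM (0.5% DMSO) in plasma against PBS pH 7.4, 4 h at 37 °C with shaking; matrix-matched samples, acetonitrile precipitation, LC-MS/MS; % bound from plasma and buffer peak areas.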

Series [11] is described as follows: Unbound clearance in Sprague-Dawley rat at 5 mg/kg, po or 0.1 mg/kg, iv measured upto 24 hrs by LC-MS/MS analysis. The class given is ADME, organism-based. As to conditions: in vivo. In a few lines: as §1
The target of series [12] is Sigma receptor (Homo sapiens, UniProt Q99720+Q5BJF2). Briefly: Inhibition of human Sigma receptor. The class given is protein assay. In a few lines:
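Radioligand binding panel: displacement of cognate radioligand from human H1 or Sigma receptor, IC50 determined.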

Series [13] is described as follows: Plasma protein binding in rat at 5 uM measured after 4 hrs under shaking by LC-MS/MS analysis. The format is ADME, cell-free. Particulars: read-out: PPB (converted). In a few lines:
as §2

The nature of series [14]: Half life in Sprague-Dawley rat at 0.1 mg/kg, iv measured upto 24 hrs by LC-MS/MS analysis. The format is ADME, organism-based. As to conditions: in vivo. In a few lines: as §1
A short description of series [15]: Thermodynamic solubility of the compound in fasted simulated gastric fluid measured after 24 hrs by LC-MS/MS analysis. The format is physicochemical. Particulars: read-out: Therm_solubility. In a few lines: (§3)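 Solid compound at 1 mg/mL in fasted simulated gastric fluid or pH 7.4 buffer, stirred 24 h at room temperature, centrifuged and filtered, diluted and quantified by LC-MS/MS against standard curve.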

Series [16] can be described thus: Plasma clearance in Beagle dog iv measured upto 24 hrs by LC-MS/MS analysis.
Series [17] is described as follows: Apparent permeability from apical to basolateral side in MDCKII-MDR1 cells at 10 uM measured after 1 hr by LC-MS/MS analysis. The class given is ADME, cell-based, Canis lupus familiaris. As to conditions: dog, MDCK-MDR1.
Series [18] in a line: Thermodynamic solubility of the compound at pH 7.4 measured after 24 hrs by LC-MS/MS analysis. The format is physicochemical. Particulars: buffer, read-out: Therm_solubility. In outline: as §3
A short description of series [19]: Plasma protein binding in dog at 5 uM measured after 4 hrs under shaking by LC-MS/MS analysis. The format is ADME, cell-free, Canis lupus familiaris. Particulars: read-out: PPB (converted). In outline:
as §2

The nature of series [20]: Half life in Beagle dog at 0.1 mg/kg, iv measured upto 24 hrs by LC-MS/MS analysis. The format is ADME, organism-based, Canis lupus familiaris. Particulars: in vivo.
A short description of series [21]: Volume of distribution at steady state in Sprague-Dawley rat at 5 mg/kg, po or 0.1 mg/kg, iv measured upto 24 hrs by LC-MS/MS analysis. The format is ADME, organism-based. Particulars: in vivo. In a few lines:
as §1

A short description of series [22]: Genotoxicity in Salmonella typhimurium by Ames test. The format is toxicity. Particulars: salmonella enterica subsp. enterica serovar typhimurium. A general note: In the Ames test, an excess of revertant colonies over the control signals mutagenicity.
Series [23] deals with T1, Cytochrome P450 3A4. Briefly: Inhibition of CYP3A4 in human liver microsomes using midazolam as substrate in presence of NADPH by LC/MS/MS analysis. The format is ADME, Microsome. Background: Liver microsomes are vesicles of endoplasmic reticulum, rich in cytochrome P450 enzymes.
Series [24] in a line: Volume of distribution at steady state in Beagle dog at 5 mg/kg, po or 0.1 mg/kg, iv measured upto 24 hrs by LC-MS/MS analysis. The format is ADME, organism-based, Canis lupus familiaris. Particulars: in vivo.
Series [25] deals with Voltage-gated inwardly rectifying potassium channel KCNH2 (Homo sapiens, UniProt Q12809). Kind of series: Inhibition of human ERG by manual patch clamp test. The format is toxicity.
Sequence of Voltage-gated inwardly rectifying potassium channel KCNH2 (Q12809 whole entry): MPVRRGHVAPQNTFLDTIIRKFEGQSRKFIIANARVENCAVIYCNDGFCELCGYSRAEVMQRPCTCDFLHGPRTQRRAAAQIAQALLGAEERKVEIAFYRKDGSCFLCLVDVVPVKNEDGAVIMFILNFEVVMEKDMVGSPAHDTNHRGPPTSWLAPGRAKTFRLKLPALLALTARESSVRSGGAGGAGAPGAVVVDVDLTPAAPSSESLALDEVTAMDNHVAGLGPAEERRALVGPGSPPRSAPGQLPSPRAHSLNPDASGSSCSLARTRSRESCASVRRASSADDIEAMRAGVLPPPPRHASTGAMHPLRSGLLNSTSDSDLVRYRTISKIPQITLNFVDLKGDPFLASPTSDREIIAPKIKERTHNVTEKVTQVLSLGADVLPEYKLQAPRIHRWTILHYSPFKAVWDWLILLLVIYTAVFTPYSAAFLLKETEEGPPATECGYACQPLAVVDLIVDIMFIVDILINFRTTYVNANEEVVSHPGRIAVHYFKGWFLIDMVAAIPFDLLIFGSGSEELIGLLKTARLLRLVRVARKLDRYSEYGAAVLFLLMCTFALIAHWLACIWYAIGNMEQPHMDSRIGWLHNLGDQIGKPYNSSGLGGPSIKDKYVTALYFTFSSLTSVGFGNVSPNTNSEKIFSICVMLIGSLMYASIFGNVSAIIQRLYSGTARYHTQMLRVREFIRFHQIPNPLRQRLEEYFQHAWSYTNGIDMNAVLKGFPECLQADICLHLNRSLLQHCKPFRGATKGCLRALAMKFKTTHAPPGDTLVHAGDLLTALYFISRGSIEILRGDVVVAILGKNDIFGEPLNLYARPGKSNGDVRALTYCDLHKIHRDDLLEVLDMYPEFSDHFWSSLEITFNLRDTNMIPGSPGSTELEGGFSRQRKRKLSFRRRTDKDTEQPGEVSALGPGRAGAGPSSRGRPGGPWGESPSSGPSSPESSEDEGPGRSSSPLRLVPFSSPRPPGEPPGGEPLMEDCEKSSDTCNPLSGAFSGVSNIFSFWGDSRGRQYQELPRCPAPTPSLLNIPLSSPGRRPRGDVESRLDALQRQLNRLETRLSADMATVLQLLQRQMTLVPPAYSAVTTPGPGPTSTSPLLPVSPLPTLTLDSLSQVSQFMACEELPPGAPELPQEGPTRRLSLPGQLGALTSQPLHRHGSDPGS
For series [26], the target named is T1, Cytochrome P450 3A4. Kind of series: Inhibition of CYP3A4 in human liver microsomes using testosterone as substrate in presence of NADPH by LC/MS/MS analysis. The format is ADME, Microsome.
The nature of series [27]: Intestinal permeability across apical to basolateral side in human Caco-2 cells at 10 uM measured after 1 hr by LC-MS/MS analysis. The class given is ADME, cell-based. As to conditions: read-out: permeability.

Values after ≈ are worked out from the molar mass of the structure shown. Bounds are passed on as bounds.

As to `COc1ccc(-c2cc(C(=O)O)nc3c2c(C)nn3-c2ccccc2)cc1`, the CL free was 10.4 L/h/kg in series [1], 18.3 L/h/kg in series [2] and 10.8 L/h/kg in series [3].

Consider `CN(C)S(=O)(=O)NC(=O)c1cc(N2CCC(N3CCOCC3)CC2)c2c(C3CCC3)nn(-c3ccc(F)cc3)c2n1`, for which the CL free was 1.9 L/h/kg in series [4], less than 0.66 L/h/kg in series [5] and 2.94 L/h/kg in series [2]. In series [6], this compound had a CL of 0.19 L/h/kg.

In [7], `CS(=O)(=O)NC(=O)c1cc(-c2ccc(N3CCC(C#N)CC3)nc2)c2c(C3CCC3)nn(-c3ccccc3)c2n1` registered a CL of 0.0246 L/h/kg.

For `CS(=O)(=O)NC(=O)c1cc(N2CCC(N3CCOCC3)CC2)c2c(C3CCC3)nn(-c3ccc(F)cc3)c2n1`, the Activity in series [8] is on record as 9%. The CL free in series [2] is less than 0.69 L/h/kg.

As usually defined, the IC50 is the concentration that gives 50% inhibition. By half-life is commonly meant the time needed for the level to fall by half in the phase considered. Usually clearance stands for the volume of plasma or blood freed of the substance per unit of time. Low values mean inefficient removal, high ones efficient removal. `COC1CCN(c2cc(C(=O)NS(=O)(=O)N(C)C)nc3c2c(C2CCC2)nn3-c2ccc(F)cc2)CC1`: the CL free was 10.7 L/h/kg in series [9]; less than 1.49 L/h/kg in [4]; 20 L/h/kg in series [11]; less than 0.77 L/h/kg in series [5]; 3.97 L/h/kg in series [2]. In addition, the fraction unbound at 4 h, 5 µM was 0.02 in series [10], 0.016 in series [13] and 0.025 in series [19]. In addition, the IC50 was 0.36 µM in series [12], greater than 100 µM in series [23] and greater than 100 µM in series [26]. For the same compound, the half-life in [14] is 207 min; in series [20] it was 324 min. Further, the solubility thermodynamic at 24 h in series [15] was 10.9 µg/mL (≈ 20.5 µM); in series [18], 9.9 µg/mL (≈ 18.7 µM). The same compound showed a clearance in series [16] of 3.5 mL/min/kg. Moreover, the CL in series [6] is 0.32 L/h/kg. Besides, the Papp A→B at 1 h, 10 µM in series [17] is 5.45 ×10⁻⁶ cm/s; in series [27], 24.5 ×10⁻⁶ cm/s. Also, the Vdss in [21] amounted to 1.38 L/kg; in [24] it was 1.37 L/kg. Further, the Activity result was “Non-Toxic” in series [22] and 4% in series [8]. Moreover, in series [25], the “inhibition (INH)” value is given as “Not Active”.

For `Cc1nn(-c2ccccc2)c2nc(C(=O)O)cc(-c3ccc(N4CCOCC4)cc3)c12`, the CL free is less than 2.74 L/h/kg in [5], less than 1.7 L/h/kg in [1], 4 L/h/kg in series [2] and less than 2.6 L/h/kg in series [3].

`O=C(O)c1cc(-c2ccc(N3CCOCC3)cc2)c2c(C3CCC3)nn(-c3ccccc3)c2n1`: in series [7], the CL is 0.2 L/h/kg.

`COc1ccc(-c2cc(C(=O)O)nc3c2c(C)nn3-c2ccc(C)cc2)cc1`: the CL free was less than 3.59 L/h/kg in [1], 15.8 L/h/kg in series [2] and 10.9 L/h/kg in series [3].
